# Test results: ChEMBL document CHEMBL1132456 (J Med Chem, 1999)
# Experiments:
# [1] = biological target: Human immunodeficiency virus type 1 reverse transcriptase (Human immunodeficiency virus 1, UniProt Q72547, K103N); assay: In vitro inhibitory activity against HIV-1 mutant Reverse transcriptase containing the single amino acid substitution K103N
# Method in brief: (§1)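 Template poly(rA):oligo(dT) (0.3 μM 3'-OH ends) with 10 μM [3H]dTTP, incubated at 37 °C. Acid-precipitable counts taken on filters. Inhibitor spanned 0.2–5 Ki. Ki came from Lineweaver–Burk and Dixon plots, triplicate runs.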
# [2] = biological target: Human immunodeficiency virus type 1 reverse transcriptase (Human immunodeficiency virus 1, UniProt Q72547, Y188L); assay: In vitro inhibitory activity against HIV-1 mutant Reverse transcriptase containing the single amino acid substitution Y188L; method in brief: as §1
# [3] = biological target: Human immunodeficiency virus type 1 reverse transcriptase (Human immunodeficiency virus 1, UniProt Q72547, V106A); assay: In vitro inhibitory activity against HIV-1 mutant Reverse transcriptase containing the single amino acid substitution V106A; method in brief: as §1
# [4] = The compound was tested for cytotoxicity against NSO murine cell line.; assay type: cell-based; conditions: mouse, NSO cells; read-out: TC50 (the source's name)
# Method in brief: (§2)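 Cells seeded in 96-well plates: human PHA-stimulated lymphocytes 20 000, 3T3 10 000, NSO 3 000, Daudi 300 per well. Graded compound concentrations added 12 h after plating; 48 h exposure. MTT (5 mg/mL stock) added for 2 h at 37 °C, then SDS/DMF extraction buffer overnight. OD read at 570 nm, blank subtracted, reported as OD × 1000.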
# [5] = The compound was tested for cytotoxicity against Human Lymphocytes; conditions: read-out: TC50 (the source's name); method in brief: as §2
# [6] = biological target: Human immunodeficiency virus type 1 reverse transcriptase (Human immunodeficiency virus 1, UniProt Q72547, L100I); assay: In vitro inhibitory activity against HIV-1 mutant Reverse transcriptase containing the single amino acid substitution L100I; method in brief: as §1
# CEM-SS [7] = assay: The compound was tested for inhibition against HIV-1 from CEM-SS cell lines.; assay type: functional, cell-based; conditions: Homo sapiens
# Method in brief: (§3)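 Testing by the NCI AIDS Antiviral Screening Program: protection of HIV-1-infected CEM-SS T4 lymphocytes from cell death, run alongside an AZT control. EC₅₀ is the concentration giving 50% survival of infected cells relative to uninfected untreated controls. IC₅₀ is the concentration giving 50% survival of uninfected cells. SI = IC₅₀/EC₅₀.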
# [8] = The compound was tested for cytotoxicity against Daudi human cell line.; assay type: cell-based; conditions: Daudi cells, read-out: TC50 (the source's name); method in brief: as §2
# C8166 [9] = assay: The compound was tested for inhibition against HIV-III B from C8 166 cell lines.; assay type: functional, cell-based; conditions: Homo sapiens
# Method in brief: (§4)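 C8166 cells at 90 × 10³ cells/mL infected with 100 TCID₅₀ HIV with or without compound for 2 h at 37 °C. Cells washed, replated at 35 × 10³ cells/200 μL, and kept 5 days with drug. Cytopathic protection and toxicity both read by MTT (OD 490/650 nm). EC₅₀ and IC₅₀ from median effect equation; SI = IC₅₀/EC₅₀.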
# [10] = biological target: Human immunodeficiency virus type 1 reverse transcriptase (Human immunodeficiency virus 1, UniProt Q72547); assay: In vitro inhibitory activity against HIV-1 wild type reverse transcriptase (RT)
# [11] = biological target: Human immunodeficiency virus type 1 reverse transcriptase (Human immunodeficiency virus 1, UniProt Q72547, Y181I); assay: In vitro inhibitory activity against HIV-1 mutant Reverse transcriptase containing the single amino acid substitution Y181I; method in brief: as §1
# [12] = The compound was tested for cytotoxicity against 3T3 fibroblast murine cell line.; assay type: cell-based; conditions: mouse, NIH3T3 fibroblast cells; read-out: TC50 (the source's name); method in brief: as §2
# CEM-SS [13] = assay: (§5) The compound was tested for inhibition against HIV-1 from CEM-SS cell lines; assay type: functional, cell-based; conditions: Homo sapiens; method in brief: as §3
# C8166 [14] = assay: (§6) The compound was tested for inhibition against HIV-III B from C8 166 cell lines; assay type: functional, cell-based; conditions: Homo sapiens; method in brief: as §4
# [15] = system: Human immunodeficiency virus 3; assay: The compound was tested in presence of AZT for Anti-viral of compound in C8166 cells infected with HIV-IIIB; assay type: functional, organism-based; conditions: Human immunodeficiency virus 1, IIIB
# Method in brief: (§7)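 C8166 cells at 90 × 10³ cells/mL exposed to 100 TCID₅₀ HIV with or without drug (alone, or together with AZT) for 2 h at 37 °C, 5% CO₂. Cells then washed and replated at 35 × 10³ cells/200 μL and cultured 5 days with the same drug levels. Protection from cytopathic effect read by MTT at 490/650 nm; EC₅₀ from median effect equation.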
# [16] = system: Human immunodeficiency virus 1; assay: as §5; assay type: functional, organism-based; conditions: Human immunodeficiency virus 1, CEM-SS; method in brief: as §3
# [17] = system: Human immunodeficiency virus 3; assay: The compound was tested for Anti-viral activity of AZT with compound in C8166 cells infected with HIV-IIIB; assay type: functional, organism-based; conditions: Human immunodeficiency virus 1, IIIB; method in brief: as §7
# [18] = […] index values calculated at 50% viral activity using mutually nonexclusive forms of equation.
# Method in brief: (§8)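 Chou–Talalay multiple drug effect analysis of compound combined with AZT in acutely HIV-infected C8166 cells. Combination index computed at 50% effect under the mutually exclusive or mutually nonexclusive assumption.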
# [19] = system: Human immunodeficiency virus 3; assay: as §6; assay type: functional, organism-based; conditions: Human immunodeficiency virus 1, IIIB, C8166; method in brief: as §4
# [20] = […] index values calculated at 50% viral activity using mutually exclusive forms of equation.; method in brief: as §8
# [21] = system: Human immunodeficiency virus 3; assay: The compound was tested for Anti-viral activity of compound alone in C8166 cells infected with HIV-IIIB; assay type: functional, organism-based; conditions: Human immunodeficiency virus 1, IIIB; method in brief: as §7
# [22] = system: Human immunodeficiency virus 3; assay: The compound was tested in presence of AZT for Anti-viral activity of compound in C8166 cells infected with HIV-IIIB; assay type: functional, organism-based; conditions: Human immunodeficiency virus 1, IIIB; method in brief: as §7
# [23] = The compound was tested for cytotoxicity against NSO murine cell lines.; assay type: cell-based; conditions: mouse, NSO cells; read-out: TC50 (the source's name); method in brief: as §2
SMILES,Ki [1] [µM],Ki [2] [µM],Ki [3] [µM],CC50 [4] [µM],CC50 [5] [µM],Ki [6] [µM],EC50 (CEM-SS [7]) [µM],IC50 (CEM-SS [7]) [µM],CC50 [8] [µM],IC50 (C8166 [9]) [µM],Ki [10] [µM],Ki [11] [µM],CC50 [12] [µM],EC50 (C8166 [9]) [µM],IC50 [19] [µM],other results
CCC1(c2cccs2)Oc2cccnc2-n2cccc2C1=O (stereo not given),0.045,0.475,0.09,26,30,0.09,0.15,> 2,29,20.5,0.093,0.43,35,,,
CCC1(c2cccc(C)c2)Oc2cccnc2-n2cccc2C1=O (stereo not given),0.03,1.5,0.4,410,400,0.044,0.027,> 2,380,7.2,0.021,1.2,400,0.27,,
CCC1(c2cccs2)Oc2ccccc2-n2cccc2C1=O (stereo not given),0.4,0.3,0.11,,,0.07,0.115,11,,,0.03,0.97,,,,
CCC1(c2cccc(F)c2)Oc2ccccc2-n2cccc2C1=O (stereo not given),0.07,1.5,0.4,720,720,0.16,,,720,,0.1,4,710,,,EC50 (CEM-SS [13]): 0.072 µM; IC50 (CEM-SS [13]): 2 µM; EC50 (C8166 [14]): 1.1 µM; IC50 (C8166 [14]): 13.8 µM
CCC1(c2cccc(C)c2)Oc2ccccc2-n2cccc2C1=O (stereo not given),1.1,1.9,0.25,> 1000,> 1000,0.1,,,> 1000,,0.07,4,> 1000,,52,EC50 [15]: 0.011 µM; EC50 [16]: 0.35 µM; IC50 [16]: 119 µM; EC50 [17]: 0.00325 µM; CI [18]: 0.04; CI [20]: 0.04; EC50 [21]: 0.425 µM
CCC1(c2cc(F)cc(F)c2)Oc2ccccc2-n2cccc2C1=O (stereo not given),2.7,> 10,3,,,1.7,,,,,1.5,6.8,,,17.1,
CCC1(c2ccccc2)Oc2cccnc2-n2cccc2C1=O (stereo not given),0.3,1.5,0.07,14,13,0.04,0.069,3.9,13,6,0.022,4,10,0.054,,EC50 [22]: 0.017 µM; EC50 [17]: 0.00317 µM; CI [18]: 0.303; CI [20]: 0.302; EC50 [21]: 0.054 µM
CCC1(c2ccc(C)cc2)Oc2ccccc2-n2cccc2C1=O (stereo not given),,,,,,,,,,,0.97,,,,,
CCC1(c2ccccc2)Oc2ccccc2-n2cccc2C1=O (stereo not given),7.7,> 10,3.9,,32,0.75,0.47,,26,10,0.19,> 10,33,0.8,,CC50 [23]: 24 µM
CCC1(c2cccc(OC)c2)Oc2ccccc2-n2cccc2C1=O (stereo not given),0.022,> 10,0.01,230,200,0.011,,,280,,0.06,> 10,210,,7,EC50 [16]: 0.04 µM; IC50 [16]: 0.2 µM
